From ChEMBL document CHEMBL5058577, “EUbOPEN Chemogenomics Library 2 (Multiplex)” (2022)

Test system: HEK-293T
Assay: Multiplex assay against HEK293T
Format: toxicity, cell-based
Settings: human
Outline: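 Cells stained live at seeding with Hoechst33342, BioTracker Green Microtubule Cytoskeleton Dye, MitoTracker Red and Annexin V Alexa Fluor 680 were imaged on a CQ1 microscope at 37°C and 5% CO2 after compound addition. Their classification by CellPathfinder machine-learning gating ran from Hoechst high-intensity objects versus normal cells, to healthy, pyknosed or fragmented nuclei among normal cells, to mitotic or apoptotic among pyknosed cells. Tubulin, mitochondrial-mass and membrane-permeability phenotypes are per cents of healthy-nucleus cells.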

[1] = 12 h, 1 µM, compound concentration 1 uM, replicate 1
[2] = 12 h, 1 µM, compound concentration 1 uM, replicate 2
[3] = 12 h, 10 µM, compound concentration 10 uM, replicate 1
[4] = 12 h, 10 µM, compound concentration 10 uM, replicate 2
[5] = 24 h, 1 µM, compound concentration 1 uM, replicate 1
[6] = 24 h, 1 µM, compound concentration 1 uM, replicate 2
[7] = 24 h, 10 µM, compound concentration 10 uM, replicate 1
[8] = 24 h, 10 µM, compound concentration 10 uM, replicate 2
[9] = 48 h, 1 µM, compound concentration 1 uM, replicate 1
[10] = 48 h, 1 µM, compound concentration 1 uM, replicate 2
[11] = 48 h, 10 µM, compound concentration 10 uM, replicate 1
[12] = 48 h, 10 µM, compound concentration 10 uM, replicate 2

CN[C@@H](C)C(=O)N[C@H](C(=O)N1CCC[C@H]1C(=O)Nc1snnc1-c1ccccc1)C1CCCCC1 [GDC-0152]
Population Apoptotic (%) [1]: 31%
Population Fragmented Nuclei (%) [1]: 5%
Population Healthy Nuclei (%) [1]: 78%
Population Hoechst High Intensity Objects (%) [1]: 5%
Population Membrane Permeable-Phenotype (%) [1]: 0%
Population Mitochondria Different-Phenotype (%) [1]: 41%
Population Mitotic Cells (%) [1]: 68%
Population Normal (%) [1]: 94%
Population Pyknosed Nuclei (%) [1]: 15%
Population Tubulin-Different-Phenotype (%) [1]: 35%
Total Cell Count [1]: 444
Population Apoptotic (%) [2]: 60%
Population Healthy Nuclei (%) [2]: 79%
Population Hoechst High Intensity Objects (%) [2]: 7%
Population Mitochondria Different-Phenotype (%) [2]: 62%
Population Mitotic Cells (%) [2]: 39%
Population Normal (%) [2]: 92%
Population Pyknosed Nuclei (%) [2]: 14%
Population Tubulin-Different-Phenotype (%) [2]: 26%
Total Cell Count [2]: 314
Population Apoptotic (%) [3]: 50%
Population Fragmented Nuclei (%) [3]: 6%
Population Healthy Nuclei (%) [3]: 73%
Population Hoechst High Intensity Objects (%) [3]: 13%
Population Membrane Permeable-Phenotype (%) [3]: 0%
Population Mitochondria Different-Phenotype (%) [3]: 78%
Population Mitotic Cells (%) [3]: 49%
Population Normal (%) [3]: 86%
Population Pyknosed Nuclei (%) [3]: 20%
Population Tubulin-Different-Phenotype (%) [3]: 78%
Total Cell Count [3]: 362
Population Apoptotic (%) [4]: 72%
Population Fragmented Nuclei (%) [4]: 7%
Population Hoechst High Intensity Objects (%) [4]: 20%
Population Mitochondria Different-Phenotype (%) [4]: 89%
Population Mitotic Cells (%) [4]: 28%
Population Normal (%) [4]: 80%
Population Pyknosed Nuclei (%) [4]: 18%
Population Tubulin-Different-Phenotype (%) [4]: 72%
Total Cell Count [4]: 330
Population Apoptotic (%) [5]: 30%
Population Fragmented Nuclei (%) [5]: 8%
Population Healthy Nuclei (%) [5]: 80%
Population Hoechst High Intensity Objects (%) [5]: 4%
Population Membrane Permeable-Phenotype (%) [5]: 1%
Population Mitochondria Different-Phenotype (%) [5]: 28%
Population Mitotic Cells (%) [5]: 69%
Population Normal (%) [5]: 95%
Population Pyknosed Nuclei (%) [5]: 10%
Population Tubulin-Different-Phenotype (%) [5]: 23%
Total Cell Count [5]: 601
Population Apoptotic (%) [6]: 38%
Population Fragmented Nuclei (%) [6]: 5%
Population Healthy Nuclei (%) [6]: 82%
Population Hoechst High Intensity Objects (%) [6]: 6%
Population Membrane Permeable-Phenotype (%) [6]: 0%
Population Mitochondria Different-Phenotype (%) [6]: 53%
Population Mitotic Cells (%) [6]: 61%
Population Normal (%) [6]: 93%
Population Pyknosed Nuclei (%) [6]: 12%
Population Tubulin-Different-Phenotype (%) [6]: 22%
Total Cell Count [6]: 387
Population Apoptotic (%) [7]: 45%
Population Fragmented Nuclei (%) [7]: 10%
Population Healthy Nuclei (%) [7]: 71%
Population Hoechst High Intensity Objects (%) [7]: 7%
Population Membrane Permeable-Phenotype (%) [7]: 0%
Population Mitochondria Different-Phenotype (%) [7]: 74%
Population Mitotic Cells (%) [7]: 54%
Population Normal (%) [7]: 92%
Population Pyknosed Nuclei (%) [7]: 17%
Population Tubulin-Different-Phenotype (%) [7]: 69%
Total Cell Count [7]: 454
Population Apoptotic (%) [8]: 60%
Population Fragmented Nuclei (%) [8]: 12%
Population Healthy Nuclei (%) [8]: 68%
Population Hoechst High Intensity Objects (%) [8]: 21%
Population Mitochondria Different-Phenotype (%) [8]: 80%
Population Mitotic Cells (%) [8]: 40%
Population Normal (%) [8]: 78%
Population Pyknosed Nuclei (%) [8]: 19%
Population Tubulin-Different-Phenotype (%) [8]: 58%
Total Cell Count [8]: 400
Population Apoptotic (%) [9]: 31%
Population Fragmented Nuclei (%) [9]: 12%
Population Healthy Nuclei (%) [9]: 78%
Population Hoechst High Intensity Objects (%) [9]: 4%
Population Membrane Permeable-Phenotype (%) [9]: 1%
Population Mitochondria Different-Phenotype (%) [9]: 22%
Population Mitotic Cells (%) [9]: 68%
Population Normal (%) [9]: 95%
Population Pyknosed Nuclei (%) [9]: 9%
Population Tubulin-Different-Phenotype (%) [9]: 16%
Total Cell Count [9]: 928
Population Apoptotic (%) [10]: 40%
Population Fragmented Nuclei (%) [10]: 10%
Population Healthy Nuclei (%) [10]: 82%
Population Hoechst High Intensity Objects (%) [10]: 3%
Population Mitochondria Different-Phenotype (%) [10]: 29%
Population Mitotic Cells (%) [10]: 60%
Population Normal (%) [10]: 96%
Population Pyknosed Nuclei (%) [10]: 6%
Total Cell Count [10]: 603
Population Apoptotic (%) [11]: 47%
Population Fragmented Nuclei (%) [11]: 12%
Population Healthy Nuclei (%) [11]: 73%
Population Hoechst High Intensity Objects (%) [11]: 16%
Population Membrane Permeable-Phenotype (%) [11]: 0%
Population Mitochondria Different-Phenotype (%) [11]: 74%
Population Mitotic Cells (%) [11]: 52%
Population Normal (%) [11]: 83%
Population Pyknosed Nuclei (%) [11]: 13%
Population Tubulin-Different-Phenotype (%) [11]: 55%
Total Cell Count [11]: 538
Population Apoptotic (%) [12]: 60%
Population Healthy Nuclei (%) [12]: 70%
Population Hoechst High Intensity Objects (%) [12]: 21%
Population Mitochondria Different-Phenotype (%) [12]: 76%
Population Mitotic Cells (%) [12]: 39%
Population Normal (%) [12]: 78%
Population Pyknosed Nuclei (%) [12]: 17%
Population Tubulin-Different-Phenotype (%) [12]: 52%
Total Cell Count [12]: 417
